Measurements of several laboratories.
FLT3: Receptor-type tyrosine-protein kinase FLT3 (FLT3, Homo sapiens, UniProt P36888)
FLT3 D835Y: Receptor-type tyrosine-protein kinase FLT3 (FLT3, Homo sapiens, UniProt P36888, D835Y)
FLT3 K663Q: Receptor-type tyrosine-protein kinase FLT3 (FLT3, Homo sapiens, UniProt P36888, K663Q)
FLT3 D835H: Receptor-type tyrosine-protein kinase FLT3 (FLT3, Homo sapiens, UniProt P36888, D835H)
FLT3 autoinhibited: Receptor-type tyrosine-protein kinase FLT3, autoinhibited (FLT3, Homo sapiens, UniProt P36888)
FLT3 N841I: Receptor-type tyrosine-protein kinase FLT3 (FLT3, Homo sapiens, UniProt P36888, N841I)

CC(C)c1ccc(NC(=O)c2cccs2)c(-c2nc3ccccc3[nH]c2=O)c1 — activity vs control (FLT3; enzyme activity, inhibitor; 1 µM): 51%
CN(CCCC(F)(F)F)c1nccc(-c2cnn3ncccc23)n1 — remaining binding (FLT3; binding; 1 µM): 63%
Cc1[nH]c(/C=C2\C(=O)Nc3ccc(F)cc32)c(C)c1C(=O)N[C@H]1CCN(C(=O)N(C)C)C1 — remaining activity (FLT3; enzyme activity, inhibitor; 1 µM): 2%
CCS(=O)(=O)c1cc2cc(C[C@@](O)(CC(C)(C)c3ccc(F)cc3C(N)=O)C(F)(F)F)[nH]c2cn1 — remaining binding (Receptor-type tyrosine-protein kinase FLT3 (FLT3, Homo sapiens, UniProt P36888, D835V/ITD); cell-free assay, competition with immobilised ligand; 1 µM): 73%
Cc1ccc(NC(=O)c2ccc(C)c(C(F)(F)F)c2)cc1C#Cc1nn(C2CCC(O)CC2)c2ncnc(N)c12 (centres unmarked) — remaining activity (FLT3 D835Y; enzyme activity, inhibitor; 10 µM): 118%
CC(C)(C)c1nc(-c2cccc(NS(=O)(=O)c3c(F)cccc3F)c2F)c(-c2ccnc(N)n2)s1 — remaining activity (FLT3; enzyme activity, inhibitor, radiometric; 1 µM): 117%
CCCOc1ccc([C@H]2[C@H](C(=O)O)[C@@H](c3ccc4c(c3)OCO4)CN2CC(=O)Nc2c(CC)cccc2CC)cc1 — remaining binding (Receptor-type tyrosine-protein kinase FLT3 (FLT3, Homo sapiens, UniProt P36888, ITD); cell-free assay, competition with immobilised ligand; 1 µM): 81%
Cc1cnc(Nc2ccc(C(=O)N3CCC(N4CCCC4)CC3)cc2)nc1-c1cc2ccccc2s1 — remaining binding (FLT3 K663Q; binding, competition with immobilised ligand; 1 µM): 2.2%
CC(C)CC(=O)N1CCc2nc(-c3ccc(Br)cc3)nc(N(C)Cc3ccccc3)c2C1 — remaining binding (FLT3 D835Y; cell-free assay, competition with immobilised ligand; 0.1 µM): 100%
CCN(CC)CCNC(=O)c1c(C)[nH]c(/C=C2\C(=O)Nc3ccc(F)cc32)c1C — remaining signal (FLT3; cell-free assay; 0.5 µM): 2.71%
CC1CCCN1c1nccc(-c2cnn3ncccc23)n1 (centres unmarked) — remaining binding (FLT3 D835H; binding; 1 µM): 90%
Nc1ncnc2occ(-c3ccc(NC(=O)Nc4cc(C(F)(F)F)ccc4F)cc3)c12 — remaining signal (Receptor-type tyrosine-protein kinase FLT3 (FLT3, Homo sapiens, UniProt P36888, F691L/ITD); cell-free assay, inhibitor; 20 µM): 6.5%
CN(c1ccnc(CNc2nc(Nc3ccc4c(c3)CC(=O)N4)ncc2C(F)(F)F)n1)S(C)(=O)=O — remaining binding (FLT3 D835H; cell-free assay, competition with immobilised ligand; 1 µM): 15%
N[C@H]1CCN(c2nccc(-c3cnn4ncccc34)n2)C1 — remaining binding (FLT3 autoinhibited; binding; 1 µM): 99%
O=C(Nc1cnn(-c2csc(C(=O)NC3COC3)c2)c1)Nc1ccccc1Cl — remaining activity (FLT3; enzyme activity, inhibitor; 5 µM): 89.7%
CN(c1nccc(-c2cnn3ncccc23)n1)C1CC1 — remaining binding (FLT3 autoinhibited; binding; 1 µM): 100%
O=C(NCCCN1CCOCC1)c1ccc(Nc2nccc(-c3cc4ccccc4s3)n2)cc1 — remaining binding (FLT3 N841I; binding, competition with immobilised ligand; 1 µM): 9.2%
C[C@H](NC(=O)c1cnc2n1[C@](C)(Cc1ccc(C#N)cc1)C(=O)N2c1cc(Cl)c(F)c(Cl)c1)C(=O)NC1(c2ccccn2)CC1 — remaining binding (FLT3 K663Q; cell-free assay, competition with immobilised ligand; 1 µM): 100%
C[C@H]1CCN(c2nccc(-c3cnn4ncccc34)n2)C1 — remaining binding (FLT3 K663Q; binding; 1 µM): 98%
COc1cc(-c2cn(C3CCc4c(F)cccc4N(CC(F)(F)F)C3=O)nn2)ccc1-n1cnc(C)c1 (centres unmarked) — remaining binding (FLT3 N841I; cell-free assay, competition with immobilised ligand; 1 µM): 99%
O=C(c1cc2cc(O)ccc2[nH]1)c1cc2cc(O)ccc2[nH]1 — remaining signal (FLT3; cell-free assay; 0.5 µM): 3.53%
CCC(=N\O)/C(C)=C/c1ccc(F)cc1 — remaining binding (Receptor-type tyrosine-protein kinase FLT3 (FLT3, Homo sapiens, UniProt P36888, D835V); cell-free assay, competition with immobilised ligand; 1 µM): 100%
Cc1ccc(C(=O)Nc2ccc(CN3CCN(C)CC3)c(C(F)(F)F)c2)cc1C#Cc1cnc2cccnn12 — remaining activity (FLT3; enzyme activity, inhibitor; 23.5 nM): 58%
